High-throughput results from PubChem BioAssay.
Most compounds without a hit are left out; they make up all but 5.6% or so of the library.
XBP1 UPR activ – activators of adaptive XBP1 UPR arm, primary screen, cell-based, CHO-XBP1 luciferase reporter, luminescence, uHTS; IRE1-XBP1 UPR activation; percent of tunicamycin response, DMSO as zero; activation, % at 20 µM; hit rate 0.33% among 330,000;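 active = versus positive control, 20 µM dose yields 30% or more activation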;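 also: 100% = tunicamycin at 10 µg/mL and 0% = DMSO only wells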
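assay system = CHO-XBP1 luciferase reporter cells | amount = 1000 cells/well | buffer or medium = F12 plus 10% FBS | compound dosing = single point, 20 µM final compound, 1% DMSO | incubation = 16-18 h cell attachment at 37 °C, then 6 h compound exposure | detection = Steady-Glo luminescence read | controls = tunicamycin 10 µg/mL and vehicle-only wells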
aDG glyco act – activators of alpha-DG glycosylation, primary screen, uHTS, Pro5-aDG cells, AlphaScreen; alpha-DG glycosylation AlphaScreen (IIH6); 0% Pro5, 100% B10-LARGE cell signal; activation, % at 10 µM; hit rate 0.22% among 360,000; AID 624168, 2012;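 active = activation of at least 8% versus controls, or a plate z-score of at least 8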;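 also: Pro5 are CHO cells carrying HIG-tagged alpha-DG that lacks glycosylation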
CHOP inhibitor – inhibitors of CHOP promoter induction, primary screen, cell-based, unfolded protein response, luciferase reporter; CHO-K1 CHOP-promoter luciferase, tunicamycin-induced, 15-18 h; inhibition, % at 10 µM; hit rate 3.8% among 220,000;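 active = compounds that reduced the stress-induced luciferase reporter signal by more than about 70% of percent inhibition, limit read from the data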;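 also: 0% = tunicamycin plus vehicle and 100% = wells without tunicamycin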
GRIN3A LBD mod – binders of NR3A ligand-binding domain, primary screen, biophysical, differential scanning fluorimetry, uHTS; Glutamate receptor ionotropic, NMDA 3A (GRIN3A) ligand-binding domain; NR3A LBD differential scanning fluorimetry, Tm shift; 0% = protein alone, 100% = glycine-bound protein; Tm shift relative to glycine control, % at 25 µM; hit rate 2.5% among 340,000; AID 1259313, 2017;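 active = melting temperature shift of at least 10% of the positive control shift, at one fixed dose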
UPR CHOP act – activators of apoptotic CHOP UPR arm, primary screen, cell-based, CHO-CHOP luciferase reporter, luminescence, uHTS | AID 449763, 2010 | activation, % at 10 µM | UPR activation; percent of tunicamycin response over DMSO baseline | hit rate 0.34% among 330,000;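 active = at 10 µM dose, activation of 40% or more, normalized to positive control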;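 also: 100% = tunicamycin at 10 µg/mL and 0% = DMSO alone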
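System: CHO-CHOP luciferase reporter cell line | Buffer or medium: F12 medium containing 10% fetal bovine serum | Doses: One dose, 10 µM in 0.5% DMSO | Times: 6 h compound exposure at 37 °C after overnight seeding | Signal: Luciferase luminescence | Read-out: % activation vs tunicamycin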
MPTP inh – mitochondrial permeability transition pore inhibitors, primary screen, biochemical, isolated mouse mitochondria, absorbance | Ca2+ swelling absorbance, 30 min | inhibition, % at 10 µM | hit rate 1.4% among 360,000;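 active = inhibition of 50% or more, scaled per plate between neutral and stimulator controls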;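 also: 0% = DMSO wells given calcium and 100% = 1 mM EGTA wells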
Rh123 counter – fluorescence retest of MPTP screen hits in isolated mitochondria, single concentration. AID 624504, 2012. inhibition, % at 10 µM. hit rate 78% among 5,000. membrane potential, Rhodamine 123 fluorescence. shares compounds with MPTP inh; in the data active = inhibition above about 22%;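 also: 0% = DMSO vehicle and 100% = positive control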
MPTP swell DR – mitochondrial permeability transition pore inhibitors, dose response, biochemical, absorbance, uHTS hits | shares compounds with MPTP inh | isolated mitochondria swelling | AID 651561, 2012 | IC50, µM | hit rate 58% among 780; in the data active = IC50 below about 20 µM
MPTP cs DR – fluorescent counter-screen in isolated mitochondria, dose response, counter-screen for MPTP inhibitor project, biochemical, fluorescence, uHTS hits; hit rate 49% among 780; isolated mitochondria counterscreen, fluorescence read-out; IC50, µM; shares compounds with MPTP inh; in the data active = IC50 below about 80 µM
* marks the source's active call; other numbers are inactive results; i = inactive; . = no result shown.

SMILES | XBP1 UPR activ | aDG glyco act | CHOP inhibitor | GRIN3A LBD mod | UPR CHOP act | MPTP inh | Rh123 counter | others
CCOC(=O)C1CCCN(C(=O)c2[nH]c(C(F)(F)F)nc2-c2ccccc2)C1 (stereo unspecified) | . | 0 | . | . | . | -2 | .
FC(F)(F)c1cc(-c2ccc3c(c2)OCO3)nc(NCc2ccco2)n1 | 2 | 2 | 69 | -6 | -1 | 6 | .
Cc1cccnc1CN1CCN(C(=O)c2cc(COc3ccc4ncccc4c3)on2)CC1 | 0 | 2 | 60 | 5 | 3 | 104* | 102*
O=C(COc1ccc2ccccc2c1)Nc1ccncc1 | 1 | 0 | -4 | 2 | -1 | 98* | 100*
COc1ccc(-c2csc(NC(=O)CSc3nc(SC)ns3)n2)cc1 | -1 | 0 | -4 | 7 | 3 | 65* | 74*
N=c1ccn2c(n1)OC1[C@@H](O)[C@@H](CO)O[C@H]12 (stereo partly specified) | . | . | 16 | . | . | . | .
NS(=O)(=O)c1ccc(NC(CNS(=O)(=O)c2ccccc2)c2ccccc2)cc1 (stereo unspecified) | -4 | 0 | 28 | -7 | 1 | -1 | .
CC(C)CC1C(C#N)=C(N)SC(N)=C1C#N | -2 | 0 | -2 | -3 | -2 | 62* | 78*
COC(=O)[C@@]1(Sc2ccc(C)cc2)CC(=O)N[C@@H]1c1ccc(Br)cc1 | . | 0 | . | . | . | 1 | .
Cc1cc(/C=N/n2c(COc3ccccc3C)nc3ccccc3c2=O)c(O)c([N+](=O)[O-])c1 | 4 | 0 | 53 | 9 | 1 | 70* | 39*
O=C(Nc1ccccc1)Nc1nnc(Cc2ccc([N+](=O)[O-])cc2)s1 | 2 | 0 | 90* | 16* | 5 | 93* | 89*
O=C(O)c1ccc(CN2C[C@@H](CO)O[C@@H](n3cnc4c(NCc5ccco5)ncnc43)C2)cc1 | . | 0 | . | . | . | 0 | .
COc1ccc(C2=NCC(CSc3nnc(-c4ccc5c(c4)OCO5)o3)S2)cc1 (stereo unspecified) | 0 | 1 | 17 | -1 | 5 | 58* | 81*
Cc1cc(OCC(=O)Nc2ccc(Br)cc2)cc2c1C(=O)CC(C)(C)O2 | 0 | 0 | 14 | 0 | 0 | 62* | 68*
O=C1NC(c2cc(Cl)cc([N+](=O)[O-])c2O)Nc2ccccc21 (stereo unspecified) | 1 | 0 | 1 | 14* | -1 | 88* | 10 | MPTP swell DR=i;MPTP cs DR=11*
CCOC(=O)C1CCN(C(=O)Nc2cc(Cl)cc(Cl)c2)CC1 | -2 | 0 | 12 | 0 | 1 | 78* | 92*
S=C1N(c2ccccc2)CN(CCN2CCOCC2)CN1c1ccccc1 | 0 | 0 | -2 | -2 | 1 | 0 | .
CCOC(=O)[C@]12CCC=C1N(Cc1ccco1)C(=O)[C@H](CC(=O)N1CCCCC1)C2 | . | 0 | . | . | . | 1 | .
COc1ccccc1C(=O)Nc1ccnn1C1CCN(C2CCCCC2)CC1 | . | 0 | . | . | . | 0 | .
O=C(COc1ccc(Cl)cc1)Nc1ncc([N+](=O)[O-])s1 | . | 0 | 33 | -4 | . | 95* | 103*
Cc1ccc(OC/C(O)=C(\C#N)c2nc3ccccc3s2)cc1 | 0 | 0 | -1 | 6 | -2 | 73* | 43*
COc1ccc(CNC(=O)c2cccc(NC(=O)CC3SC(N4CCCCC4)=NC3=O)c2)cc1 (stereo unspecified) | -3 | 1 | . | 2 | -2 | -1 | .
CNC(=O)Nc1ccc(Cl)cc1 | 3 | 0 | -7 | -2 | 3 | 96* | 91*
Cc1ccc(C2CC2C(=O)NNC(=S)Nc2cccc(Cl)c2)cc1 (stereo unspecified) | 2 | 0 | 18 | 11* | 0 | 61* | 70*
CC(C)(C#CCN1CCCCC1)OCCOC(c1ccccc1)c1ccccc1 | -3 | 0 | 77* | 2 | 0 | 77* | 12 | MPTP swell DR=20*;MPTP cs DR=20*
SMILES | XBP1 UPR activ | aDG glyco act | CHOP inhibitor | GRIN3A LBD mod | UPR CHOP act | MPTP inh | Rh123 counter | others
Cc1sc2ncnc(NCC3(N4CCOCC4)CCCCC3)c2c1C | -2 | 0 | 59 | -4 | -2 | -2 | .
COC(=O)c1sc(NC(=O)C2c3ccccc3Oc3ccccc32)c(C(=O)OC)c1C | -2 | 3 | 14 | -2 | 6 | 0 | .
Cc1nn(C)c(C)c1NC(=O)CSc1nc(Cc2ccccc2)nc2c1cnn2-c1ccccc1 | 1 | 0 | . | -4 | -2 | 0 | .
CCc1nc(SCc2ccccc2C)n[nH]1 | 1 | 0 | . | -2 | 2 | 0 | .
Cc1ccc(S(=O)(=O)N(C)C)cc1NC(=O)C(C)OC(=O)C1CCC1 (stereo unspecified) | 4 | 0 | . | 2 | 0 | -1 | .
Cc1ccc(C(NC(=O)NC(C)c2ccccc2)C(Cl)(Cl)Cl)cc1F (stereo unspecified) | -3 | 1 | 87* | -8 | 3 | 76* | 83*
Cc1ccccc1-c1nsc(SCC(=O)Nc2ccc3c(c2)OCO3)n1 | 2 | 0 | 26 | 3 | 1 | 84* | 66*
CCOc1ccccc1C(=O)NCC(=O)Nc1ccc(-c2ccccc2)cc1 | 1 | 0 | . | 1 | 2 | 0 | .
S=C(Nc1ccc2nccnc2c1)N1CCOCC1 | 2 | 0 | 4 | -2 | 2 | -1 | .
Cc1ccc2nc(SCC(=O)Nc3ccc(F)c([N+](=O)[O-])c3)[nH]c2c1 | 0 | 4 | 50 | 9 | 2 | 88* | 76*
O=C1C(NS(=O)(=O)c2ccccc2)=C(N2CCN(c3ccc(F)cc3)CC2)C(=O)c2ccccc21 | -1 | 0 | -6 | -7 | 3 | 3 | .
OC(c1ccc(F)cc1)c1nc(-c2ccncc2)cs1 (stereo unspecified) | . | 0 | . | . | . | 65* | 57*
